# High-throughput results deposited in PubChem BioAssay by several laboratories.
# B2AR ag = beta2AR agonists driving receptor internalization, primary screen, cell-based, FAP fluorogen, flow cytometry; Am2.2-beta2AR cells; response, % (no concentration beside the values); hit rate 0.43% among 340,000; AID 504454, 2011;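 active = response above a set limit, near 3 SD of response in nonfluorescent compounds, cut at about 42% in these data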
# Target sequence (P07550 whole entry, looked up): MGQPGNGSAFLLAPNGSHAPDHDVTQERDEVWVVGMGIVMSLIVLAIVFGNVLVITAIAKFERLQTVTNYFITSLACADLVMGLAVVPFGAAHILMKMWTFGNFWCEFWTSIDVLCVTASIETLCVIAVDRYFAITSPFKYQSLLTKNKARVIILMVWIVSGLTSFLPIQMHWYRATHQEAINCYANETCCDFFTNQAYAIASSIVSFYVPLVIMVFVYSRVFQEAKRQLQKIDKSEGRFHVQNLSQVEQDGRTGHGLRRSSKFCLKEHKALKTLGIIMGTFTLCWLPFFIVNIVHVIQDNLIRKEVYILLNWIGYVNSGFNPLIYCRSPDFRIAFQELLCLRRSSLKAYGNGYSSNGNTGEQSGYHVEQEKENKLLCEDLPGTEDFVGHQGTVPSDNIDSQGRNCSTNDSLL
# APJ ag = agonists of human apelin receptor APJ, primary screen, CHO-K1 cells, PathHunter beta-arrestin, luminescence; AID 2520, 2010; hit rate 0.11% among 330,000; 0% DMSO wells, 100% apelin; P35414; activation, % at 20 µM;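 active = activation more than six SD over the plate average, tested at 20 µM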;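 note: 0% = DMSO alone and 100% = apelin-13 at 10 nM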
#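 Assay system – PathHunter CHO-K1 APJ (AGTRL-1) beta-arrestin reporter cells · Compound – one dose, 20 µM compound, 1% DMSO · Timing – compound 90 min 25 °C, reagent 1 h · Measured by – luminescence from split beta-galactosidase complementation, Galacton Star/Emerald II substrate · Measure – beta-arrestin recruitment to APJ as agonist activity, luminescent signal · Benchmarks – DMSO vs Apelin-13 10 nM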
# APJ antag = antagonists of human apelin receptor APJ, primary screen, CHO-K1 cells, beta-arrestin complementation, luminescence; P35414; inhibition, % at 20 µM; hit rate 0.32% among 330,000;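 active = inhibition above about 40% at 20 µM, limit read from the data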;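 note: cells challenged with 10 nM apelin-13 agonist together with compound; plate controls were apelin-13 plus DMSO wells for no effect and DMSO wells lacking apelin-13 for full effect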
# CXCR6 block = CXCR6 receptor inhibitors, primary screen, cell-based, beta-arrestin, luminescence, CHO-K1 PathHunter, 1536-well. inhibition, % at 20 µM. AID 602244, 2012. C-X-C chemokine receptor type 6 (Homo sapiens), O00574. hit rate 0.36% among 360,000; in the data active = inhibition above about 34%, passing the limit was not always enough;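 note: antagonist mode with CXCL16 agonist at 10 nM final; 0% = 10 nM CXCL16 with DMSO and 100% = unstimulated wells without agonist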
# CCR6 antag = CCR6 receptor antagonists, primary screen, cell-based, CHO-K1, luminescence, beta-arrestin, uHTS. C-C chemokine receptor type 6 (Homo sapiens), P51684. CHO-K1 CCR6 PathHunter beta-arrestin, CCL20-stimulated. inhibition, % at 20 µM. hit rate 0.49% among 340,000;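 active = compounds whose inhibition of the agonist-driven luminescence signal at 20 µM reaches about 50%, limit read from the data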;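 note: cells stimulated with CCL20 at 14 nM final; plate controls were DMSO with CCL20 for no effect and DMSO without agonist for full effect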
# EBI2 antag = EBI2 receptor antagonists, beta-arrestin recruitment, primary screen, cell-based, luminescence, 7a,25-OHC stimulation, uHTS; G-protein coupled receptor 183 (Homo sapiens), P32249; 7a,25-OHC stimulated; inhibition, % at 5 µM; hit rate 0.81% among 360,000; AID 651636, 2012; in the data active = inhibition above about 38%;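 note: enzyme fragment complementation signal reports receptor beta-arrestin coupling in cells; 0% = agonist plus DMSO wells and 100% = wells without agonist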
# CXCR6 confirm = CXCR6 receptor antagonists, confirmation, cell-based, single concentration, beta-arrestin, luminescence | shares compounds with CXCR6 block | CHO-K1 CXCR6 PathHunter beta-arrestin | inhibition, % at 20 µM | hit rate 65% among 700 | AID 602409, 2012;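 active = mean inhibition over four retests above 40%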;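 note: receptor stimulated with 10 nM CXCL16 agonist; beta-galactosidase fragment complementation upon beta-arrestin recruitment to receptor; plate controls were CXCL16 plus DMSO for no effect and DMSO without CXCL16 for full effect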
# * hit, by the source's call; · = no result given. The list is not random: actives were taken first. Their share in the collection is about 1.8%.
SMILES,B2AR ag,APJ ag,APJ antag,CXCR6 block,CCR6 antag,EBI2 antag,CXCR6 confirm
CSCCC(NS(=O)(=O)Cc1ccccc1)C(=O)NNc1ccccc1 (configuration not stated),·,·,·,-2,·,-6,·
S=C(Nc1ccccc1)Nc1ccc(Cl)cc1Cl,-2,-2,22,6,23,7,·
CC1C(=O)N(Cc2cn(Cc3ccco3)nn2)CCS(=O)(=O)N1Cc1ccc(-c2ccc(Cl)c(Cl)c2)cc1 (configuration not stated),·,·,·,67*,·,11,-16
COc1ccc(OC)c(NC(=O)CCNS(=O)(=O)c2ccc3c(c2)CC(C)N3C(C)=O)c1 (configuration not stated),·,·,·,-2,·,-14,·
Cc1ccc2cccc(OC(=O)/C=C\c3ccccc3)c2n1,-2,0,18,43*,27,3,39
Cc1nnc(NC(=O)c2cc(-c3ccncc3)nc3c(C)cccc23)s1,12,12,-35,45*,-2,-5,21
N#Cc1sc(NCc2ccccn2)nc1Cl,-1,-4,20,-7,-1,-3,·
Cc1ccc(F)cc1C(=O)N1CCCC(C)(C(=O)NS(=O)(=O)C2CC2)C1 (configuration not stated),·,·,·,0,·,4,·
CC(C)CN1C(=O)C(=Nc2cccnc2)c2ccccc21,4,-10,33,43*,37,9,37
COc1ccc2nc(C)cc(Nc3ccc(C)cc3)c2c1,6,-2,4,58*,12,16,1
O=C(NCc1ccco1)c1nc2ccccc2s1,2,-4,5,41*,6,-8,11
CCOC(=O)[C@@H]1[C@H]2COc3ccccc3[C@H]2N2C(=O)N(c3cccc(C)c3)C(=O)[C@]12C,-2,-4,11,-2,14,-9,·
O=C(CSc1cccc2cccnc12)N1CCCC1,14,-7,27,52*,70*,31,69*
CCOc1ccccc1N1CCN(C(=O)c2cccs2)CC1,4,-1,4,-3,1,-16,·
O=[N+]([O-])c1ccc(Sc2cccc3cccnc23)c([N+](=O)[O-])c1,18,-4,37,53*,56*,33,70*
Cc1cc2nc(N3C(=O)CNC3=S)sc2cc1C,1,-3,22,50*,·,-8,61*
O=[N+]([O-])c1c(NCCCO)cc(Sc2ccc(Cl)cc2)c2nonc12,30,·,·,77*,98*,33,96*
CC(=O)Nc1ccc(S(=O)(=O)N(C)CC(=O)N/N=C/c2ccc(C(=O)O)cc2)cc1,3,-1,-10,88*,-6,-13,-3
CC(CNC(=O)c1ccccc1Cl)NC(=O)c1ccccc1Cl (configuration not stated),3,0,22,7,13,1,·
CC(=O)Nc1nc2ccccc2n1CCOc1ccccc1Cl,-2,-5,29,41*,46,2,66*
Cc1cnc2ccc(F)cc2c1,·,·,·,-11,·,-8,·
Cc1ccc(NC(=O)c2ccccc2SCC(=O)N2CCCC2)cc1S(=O)(=O)N(C)C,1,4,11,-5,2,1,·
CN1CCN(C(=O)C[C@@H]2C[C@H]3c4cc(NC(=O)c5cccnc5)ccc4O[C@H]3[C@H](CO)O2)CC1,·,·,·,0,·,-7,·
Cc1cc(O)c(-c2cc(O)c(C)cc2O)cc1O,35,10,0,64*,·,27,80*
CCOC1=C2CN(S(=O)(=O)c3ccc(C)cc3)C(c3cccc(Cl)c3)CC2NC(c2ccccc2)C1 (configuration not stated),·,·,·,·,·,26,·
SMILES,B2AR ag,APJ ag,APJ antag,CXCR6 block,CCR6 antag,EBI2 antag,CXCR6 confirm
COc1ccccc1C(=O)NC(=O)CSc1nnc(C)s1,-1,0,24,-4,-2,-5,·
C[C@@H]1CN(C(=O)c2nc3ccc(Cl)cn3c2CNCC[C@@H]2C[C@@H]3C=C[C@H]2C3)C[C@H](C)O1,-3,-5,-1,4,7,9,·
C=CC[C@H](CC(=O)N(CCO)Cc1ccccc1)C(=O)NC[C@H](OC(=O)[C@@H](CC=C)CC(=O)OC(C)(C)C)c1ccccc1,-14,-7,16,51*,29,29,40
COc1ccc(NC(=O)N(C)C[C@H]2Oc3ncc(Br)cc3C(=O)N([C@H](C)CO)C[C@@H]2C)cc1,·,·,·,5,·,-10,·
CN(O)/C=C1\C(=O)Nc2ccccc21,7,1,-22,-2,12,-4,·
COc1ccc(/C=N/Nc2ccccc2)cc1Cn1nc(C)c([N+](=O)[O-])c1C,3,-4,8,51*,37,13,13
COc1cc(/C=C/c2ccc3c(Br)cc(Br)c(O)c3n2)ccc1O,-10,·,·,42*,68*,13,51*
O=C1CCCCC1Nc1ccc(Br)cc1 (configuration not stated),-6,·,·,0,14,24,·
COc1ccccc1-c1csc(C(C)(O)c2cccc(F)c2)n1 (configuration not stated),·,·,·,-3,·,14,·
C=CCN1C(=O)/C(=N/n2cnnc2)c2ccccc21,0,-3,9,6,21,-8,·
CN(C)c1ccc(NC(=O)/C=C/c2ccccc2Cl)cc1,11,-2,1,14,40,17,·
CC(Oc1ccc(Br)cc1)C(=O)Nc1nc(-c2ccccn2)cs1 (configuration not stated),8,-20,39,93*,84*,6,86*
O=C1/C(=C/c2ccc([N+](=O)[O-])cc2)C=C(c2ccccc2)N1c1ccccc1,5,4,-24,3,4,14,·
Cc1ccc(NC(=O)c2nc(S(=O)(=O)Cc3ccccc3C)ncc2Cl)cc1C,32,-3,21,50*,61*,56*,60*
Cc1ccc(S(=O)(=O)NCC(=O)OCC(=O)c2ccc(S(=O)(=O)N3CCCCC3)cc2)cc1C,-3,·,·,56*,72*,15,33
